According to the RNAGym collection of RNA variant scans (doi:10.1126/science.aae0568):
Variants at the floor of the assay were thinned out.

B1: tRNA (parent)
chain: GUUCCGUUGGCGUAAUGGUAACGCGUCUCCCUCCUAAGGAGAAGACUGCGGGUUCGAGUCCCGUACGGAACG

Variants of: B1
Experiment: yeast fitness relative to wild type (ratio to wild type); higher = fitter; tRNA-Arg(CCU), competitive growth, 37 C, YPD
How it was run: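 Genotype frequency changes were the basis for Darwinian fitness relative to wild type. The frequencies came from 100-nucleotide paired-end sequencing of gene amplicons from the start population and each end population of pooled yeast strains with tRNA-Arg(CCU) gene variants at the native locus. Competition ran in YPD at 37°C for 24 hours in six replicates, genotypes needed ≥ 100 starting reads, and estimates < 0.5 were set to 0.5.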

Compared with U2C G58A, U3G A20C A21G is lower in yeast fitness: 0.893 for the first, 0.798 for the second.

Compared with G12A G18C C62U G63C A70C, C30U G38A A69U is higher in yeast fitness: at most 0.5 for the first, 0.781 for the second.

First: C4A U53C U64A
Second: G48A G63C
The yeast fitness of the first is lower: at most 0.5 for the first, 0.89 for the second.

First: A14U G68C A69C
Second: G48A G52A G67A
The yeast fitness of the first is lower: at most 0.5 for the first, 0.648 for the second.

G9A U28C G44A G51C G58C G68C and A14C A20U C31U cannot be ordered by yeast fitness: at most 0.5 for the first, at most 0.5 for the second.

G6A A21C U47A G58A A65C and C24U C34U C49U C61U cannot be ordered by yeast fitness: at most 0.5 for the first, at most 0.5 for the second.

Compared with A20G A45G, U19C C24G U35A is lower in yeast fitness: 0.992 for the first, 0.804 for the second.

Going from C4U U8C C11A G12A U28C G44C to U3A C27U A36G A70U, the yeast fitness rises from at most 0.5 to 0.729.

Compared with G10A C30G, A20U U32A C46G is higher in yeast fitness: 0.511 for the first, 0.586 for the second.

A14C A15G G44C C60A and C5A G17C C46G C55U cannot be ordered by yeast fitness: at most 0.5 for the first, at most 0.5 for the second.

Compared with G25C C61G G67C, C5U G17A C29U G52C C55G A69U is lower in yeast fitness: 0.527 for the first, at most 0.5 for the second.

First: C11A A21C G51C U59G
Second: U2C C30A
The yeast fitness of the first is lower: at most 0.5 for the first, 0.89 for the second.

First: G12C G48A
Second: C22A G25C C62A
The yeast fitness of the first is higher: 1.01 for the first, 0.559 for the second.

Compared with C34G G39A C49G C61U, U7C C62A is higher in yeast fitness: at most 0.5 for the first, 0.786 for the second.

U16C C22U C24U C29U and U3C U54A C62U cannot be ordered by yeast fitness: at most 0.5 for the first, at most 0.5 for the second.

C5U U13A C29G C31A C61U and A14C U16C A37G A40U G51C A69C cannot be ordered by yeast fitness: at most 0.5 for the first, at most 0.5 for the second.

First: C11A C22G C49G G68C A69C
Second: C11U A14C C27G C46G A65G
The yeast fitness of the first is lower: at most 0.5 for the first, 0.52 for the second.

Compared with C5U A15U C29U C31U C34U G48C G68A, C34G G52A A69C is higher in yeast fitness: at most 0.5 for the first, 0.645 for the second.

Compared with U2C A20U G25A C27G G67A, U16C A69C is higher in yeast fitness: at most 0.5 for the first, 0.889 for the second.

U7C C22U A43U and C30U C34G C46U cannot be ordered by yeast fitness: at most 0.5 for the first, at most 0.5 for the second.

Going from C29G G48A C55G A57G to A15U A45U A69C, the yeast fitness rises from at most 0.5 to 0.647.

Going from U7C G38A to C4A A37G G63C, the yeast fitness falls from 0.881 to 0.552.

Going from U2A U64A to A37C C55G G56A A69C, the yeast fitness falls from 0.855 to at most 0.5.

First: C33G U47G C66U
Second: G17A C60A
The yeast fitness of the first is higher: 0.56 for the first, at most 0.5 for the second.

Going from A20G G23A A45U G56A to G18A A21U G48A, the yeast fitness rises from 0.539 to 0.571.

First: A43U U54A A70G
Second: C22G C31U G56A
The yeast fitness of the first is lower: at most 0.5 for the first, 1.16 for the second.

First: G17C G48A C55U
Second: C4G C34G U47A C49A A65G
The yeast fitness of the first is lower: at most 0.5 for the first, 0.519 for the second.

U2C U13C A14G C22G U26A and C11A C27G C61A cannot be ordered by yeast fitness: at most 0.5 for the first, at most 0.5 for the second.

Going from U28G U32C C49G G52C to C4U C61A, the yeast fitness rises from at most 0.5 to 0.667.

First: A15C C31U
Second: A20U U32A
The yeast fitness of the first is lower: 0.742 for the first, 0.78 for the second.

C34G G44C G58C G68U and A20G U28C C49A cannot be ordered by yeast fitness: at most 0.5 for the first, at most 0.5 for the second.

C30U C33U A57G C60A and G10A A14G C27U A40C U47A G48C cannot be ordered by yeast fitness: at most 0.5 for the first, at most 0.5 for the second.

First: A15G U54A C61U
Second: U47A G48C G51A C61A
The yeast fitness of the first is higher: 0.57 for the first, at most 0.5 for the second.

First: C5A U8C U13C A40G
Second: A21U C29G C49G A70U
The yeast fitness of the first is higher: 0.522 for the first, at most 0.5 for the second.

C11A C31A G51C and G12A A37G A65C cannot be ordered by yeast fitness: at most 0.5 for the first, at most 0.5 for the second.

Compared with G6A U13A G58C C60U C66G, G9A C34G is higher in yeast fitness: at most 0.5 for the first, 0.588 for the second.

U7C C24A C55A C62U A65C and C29A G56C C61A cannot be ordered by yeast fitness: at most 0.5 for the first, at most 0.5 for the second.

First: U3C C49A G51C
Second: G9U A65U
The yeast fitness of the first is higher: 0.694 for the first, 0.639 for the second.

First: G10C G12A U28C C61G C66U
Second: A14C A37U
The yeast fitness of the first is lower: at most 0.5 for the first, 0.655 for the second.

C4A C29G G68C and A15G G44C U59A cannot be ordered by yeast fitness: at most 0.5 for the first, at most 0.5 for the second.

Going from G10C U13C G18C C27U C33G C55U U64A G68C A70U to U16A U59A C62U, the yeast fitness falls from 0.593 to at most 0.5.

Compared with C4A A15G A40G U64A, G39A A42G is higher in yeast fitness: at most 0.5 for the first, 0.811 for the second.

Compared with C5G A15G C24G U32A C34G C66U, U16A C31G A69U is higher in yeast fitness: at most 0.5 for the first, 0.601 for the second.

Going from G9C A65U to U3A C31U, the yeast fitness rises from 0.774 to 1.02.

Compared with G48C G50C, C4U C34G G63C A69C is lower in yeast fitness: 0.68 for the first, at most 0.5 for the second.

Going from U19G C66A to U2A A21G A36U, the yeast fitness rises from 0.53 to 0.624.

Compared with U7C C46A U64C, C11U C29G A37C A42U A57G C61U G67A is lower in yeast fitness: 0.545 for the first, at most 0.5 for the second.

First: A15G G41A A69U
Second: A21C C24U A36C
The yeast fitness of the first is higher: 0.615 for the first, 0.592 for the second.

A42U A57U C61G and G9A C30U G52A cannot be ordered by yeast fitness: at most 0.5 for the first, at most 0.5 for the second.

A15C U19A C24G G63A and A21U C29G A57U A65C cannot be ordered by yeast fitness: at most 0.5 for the first, at most 0.5 for the second.

First: C27U C33A
Second: C11U C22G C33U
The yeast fitness of the first is higher: 0.618 for the first, at most 0.5 for the second.

First: C11G A42G A45U U47C U64C A70C
Second: G41A A43C C66U
The yeast fitness of the first is lower: at most 0.5 for the first, 0.517 for the second.

Going from U26A C46U A65C to U8A U26G U35C G63A A70G, the yeast fitness falls from 0.631 to at most 0.5.

A14U U32G G52A G63C and G12C C33A G51C C62G cannot be ordered by yeast fitness: at most 0.5 for the first, at most 0.5 for the second.

Compared with G18C C49A C61G, C31U C34U is higher in yeast fitness: 0.694 for the first, 0.748 for the second.

First: U35C A42U C62G
Second: G12C G25A G41C
The yeast fitness of the first is lower: 0.546 for the first, 0.591 for the second.

Compared with U3A C5A G6C A14C G48C C55U G63U, C31U A57G is higher in yeast fitness: at most 0.5 for the first, 1.06 for the second.

C11U C22U G44C C62U and C5A C27A C46A C49A C55A cannot be ordered by yeast fitness: at most 0.5 for the first, at most 0.5 for the second.

Going from A15U U35A A43G G67C to A36C A57C G68A, the yeast fitness rises from at most 0.5 to 0.541.

Compared with C4A A57G, G12A U47C is higher in yeast fitness: 0.841 for the first, 0.905 for the second.

U47C C60A C61G A69U and G10A C11A A20U C66G cannot be ordered by yeast fitness: at most 0.5 for the first, at most 0.5 for the second.

First: U16C A20U G25C
Second: A20C G23A C55G
The yeast fitness of the first is lower: at most 0.5 for the first, 0.593 for the second.

Going from C5U G51C U53C A69G to U2A G39U C49A G58C, the yeast fitness rises from at most 0.5 to 0.939.

A20C C22G C33A A42C C61U and C22A A37C A65G C66U cannot be ordered by yeast fitness: at most 0.5 for the first, at most 0.5 for the second.

Going from C22A C29A C61U to G44C C46A A69U, the yeast fitness rises from at most 0.5 to 0.726.

Compared with G10A C30U C60G C66U, G12C G38C is higher in yeast fitness: at most 0.5 for the first, 0.54 for the second.

Going from A14G A36U G58C to U19G C30U C62G, the yeast fitness rises from at most 0.5 to 0.603.

G9A C11U C46G C62U C66U and G18C U19A U28G A40C cannot be ordered by yeast fitness: at most 0.5 for the first, at most 0.5 for the second.

First: C55A U59A
Second: G9A C34U C49A G52A
The yeast fitness of the first is higher: 0.513 for the first, at most 0.5 for the second.

Going from A36U G48C C55G to U7C U13C, the yeast fitness rises from at most 0.5 to 0.836.

Compared with C5G G17C A20C A21U C27U C33G G67A, C4G C5G G56A A69C is lower in yeast fitness: 0.595 for the first, at most 0.5 for the second.

First: C30A C31U A42C
Second: C29G A57C U59G
The yeast fitness of the first is higher: 0.943 for the first, at most 0.5 for the second.

Compared with G10A A36C A37G C49A, C5U G58C is higher in yeast fitness: at most 0.5 for the first, 1 for the second.

Going from C5A A20G C30A A40U G41C C61G G63C to U32A A42G, the yeast fitness rises from 0.565 to 0.655.

Compared with C31A, U8C C30G C31G U64G C66U is lower in yeast fitness: 0.848 for the first, at most 0.5 for the second.

Going from A20U U28C G44A C46U G48A C60G C62A C66G to G9A C66U, the yeast fitness rises from 0.578 to 0.898.

Going from G38C A40U to G12A U13C A42U, the yeast fitness falls from 0.639 to 0.561.

First: C5G A14C
Second: A20C U26G A36C G38U A65U
The yeast fitness of the first is higher: 0.625 for the first, at most 0.5 for the second.

Compared with A45C C49A A65U, G6A C60U is higher in yeast fitness: at most 0.5 for the first, 0.675 for the second.

Compared with U2G C24U G67C, U7G C29U C31U G38C is lower in yeast fitness: 0.681 for the first, at most 0.5 for the second.

Going from U16G C55U to C4U U28C G38C C61U, the yeast fitness falls from 0.817 to at most 0.5.

First: G17U G38A G68A
Second: C5A G17A G67C
The yeast fitness of the first is lower: at most 0.5 for the first, 0.662 for the second.

C31U C55G U59A and C11G C34U G44C G50C U53C cannot be ordered by yeast fitness: at most 0.5 for the first, at most 0.5 for the second.

A14C A21G C22U U47A G56A showed a yeast fitness of 0.622.
